The text below walks through data of ChEMBL document CHEMBL1221164, “Small molecules that delay S phase suppress a zebrafish bmyb mutant” (2005).

A word on the inhibition: it is the drop in the measured response relative to a control, in per cent.

The species entered for assay [1] is Danio rerio. Kind of assay: Inhibition of B-myb-mediated mitotic deffects in zebrafish bmyb mutant crb embryos at 50 mM. The method, boiled down:
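crb heterozygote intercross embryos exposed from 4 hpf to 24 hpf at 28.5 °C in E3 with 1% DMSO (aphidicolin […]; hydroxyurea 50 mM). Fixed in 4% paraformaldehyde, whole-mount stained for phospho-histone H3 (Ser10), genotyped by RFLP. pH3-positive cells counted in the tail distal to the yolk extension, or mutant phenotype scored by eye.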

For assay [2], the species on record is Danio rerio. Kind of assay: Inhibition of B-myb-mediated mitotic deffects in zebrafish bmyb mutant embryo assessed as intra-Sphase and G2/M checkpoint inhibition at 10 ug/ml. Put shortly: (§1)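 crb embryos given 2 mM caffeine or none at 4 hpf. Thirty minutes later […] aphidicolin added, then incubated overnight to 24 hpf at 28.5 °C in E3 with 1% DMSO. Mitotic accumulation read by whole-mount phospho-histone H3 staining, with pH3-positive cells counted in the tail distal to the yolk extension.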

The species entered for assay [3] is Danio rerio. Description: Inhibition of B-myb-mediated mitotic deffects in zebrafish bmyb mutant embryo assessed as intra-Sphase and G2/M checkpoint inhibition in presence of 2 mM caffeine at 10 ug/ml. Put shortly:
as §1

The species named for assay [4] is Danio rerio. Description: Inhibition of B-myb-mediated mitotic deffects in zebrafish bmyb mutant crb embryos at 50 mM.
The species entered for assay [5] is Danio rerio. Kind of assay: Inhibition of B-myb-mediated mitotic deffects in zebrafish bmyb mutant crb embryos assessed as number of centrosomes in pH3 -positive cells at […] at 24 hrs post fertilization by pH3 and gamma tubulin staining. It counts as cell-based. The method, boiled down:
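Centrosomes detected with a monoclonal anti-γ-tubulin antibody (1:1,000) in embryos treated overnight with […] drug.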

Assay [6] deals with T1, B-myb (Danio rerio) (UniProt Q4KMF7).
T1 sequence (whole entry): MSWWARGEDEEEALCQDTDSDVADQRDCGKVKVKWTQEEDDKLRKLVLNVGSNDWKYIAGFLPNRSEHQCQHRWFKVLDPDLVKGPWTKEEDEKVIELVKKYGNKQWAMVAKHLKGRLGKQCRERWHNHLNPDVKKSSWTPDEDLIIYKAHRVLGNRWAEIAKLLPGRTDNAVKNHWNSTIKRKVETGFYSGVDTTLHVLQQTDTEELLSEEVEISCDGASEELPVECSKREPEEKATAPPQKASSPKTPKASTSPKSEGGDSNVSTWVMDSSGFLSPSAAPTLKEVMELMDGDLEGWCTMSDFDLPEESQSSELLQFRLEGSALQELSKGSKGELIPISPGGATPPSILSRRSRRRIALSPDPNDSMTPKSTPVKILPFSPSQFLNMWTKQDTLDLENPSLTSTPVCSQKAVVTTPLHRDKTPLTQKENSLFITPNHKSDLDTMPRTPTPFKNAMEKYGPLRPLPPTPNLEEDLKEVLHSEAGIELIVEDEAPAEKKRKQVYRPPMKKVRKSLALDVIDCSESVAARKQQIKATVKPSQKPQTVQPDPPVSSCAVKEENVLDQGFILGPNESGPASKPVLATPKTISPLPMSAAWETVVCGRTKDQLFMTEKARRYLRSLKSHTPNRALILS
Kind of assay: Inhibition of B-myb-mediated mitotic deffects in wild-type Zebrafish assessed as suppression of cells without spindles at […] at 24 hrs post fertilization by pH3 and alpha tubulin staining. Put shortly: (§2)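 Embryos treated overnight with […] drug, then double-stained for α-tubulin and pH3. Spindles counted in the body distal to the yolk ball. DAPI-stained cells with condensed chromatin counted manually in one field at the tail tip.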

For assay [7], the species on record is Danio rerio. Description: Inhibition of B-myb-mediated mitotic deffects in zebrafish bmyb mutant crb embryos assessed as suppression of cells without spindles at 8 mM at 24 hrs post fertilization by pH3 and alpha tubulin staining. The method, boiled down: as §2
The target of assay [8] is T1, B-myb (Danio rerio). Description: Inhibition of B-myb-mediated mitotic deffects in wild-type zebrafish assessed as suppression of apoptosis at […] at 24 hrs post fertilization by TUNEL assay. Put shortly: (§3)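 Embryos treated overnight (from 4 hpf) with […] drug, washed at 24 hpf. Apoptosis read by TUNEL staining at 24 hpf, and by brain opacity morphology at 30 hpf.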

The species named for assay [9] is Danio rerio. Description: Inhibition of B-myb-mediated mitotic deffects in zebrafish bmyb mutant crb embryos assessed as suppression of apoptosis at 8 mM at 24 hrs post fertilization by TUNEL assay. The method, boiled down:
as §3

Assay [10] deals with T1, B-myb (Danio rerio). Description: Inhibition of B-myb mediated mitotic deffects in wild-type zebrafish assessed as suppression of polyploidy at […] at 24 hrs post fertilization […]. The method, boiled down: (§4)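 Control and treated embryos, […] overnight, disaggregated and DNA content (2n/4n/8n) measured by flow cytometry. Individual-embryo FACS used a cell-suspension aliquot for genotyping.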

Assay [11] is filed under the species Danio rerio. Kind of assay: Inhibition of B-myb-mediated mitotic deffects in zebrafish bmyb mutant crb embryos assessed as suppression of polyploidy at 8 mM at 24 hrs post fertilization by TUNEL assay. The method, boiled down: as §4
Assay [12] is filed under the species Danio rerio. Kind of assay: Inhibition of B-myb-mediated mitotic deffects in zebrafish bmyb mutant crb embryos. Put shortly:
(§5)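 crb heterozygote incrosses; embryos in E3 with 1% DMSO at 28.5 °C, compound added at 4 hpf and kept until 24 hpf ([…] except in dose-response). Fixed in 4% paraformaldehyde and whole-mount stained for serine-10-phosphorylated histone H3. All pH3-positive cells in the tail distal to the yolk extension counted, at least five embryos per condition. Embryos genotyped by RFLP. ED50 from dose-response.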

The species named for assay [13] is Danio rerio. Description: Inhibition of B-myb-mediated mitotic deffects in zebrafish bmyb mutant crb embryos at […]. As to conditions: TDE = time-dependent effect. Put shortly:
as §5

The target in assay [14] is T1, B-myb (Danio rerio). Description: Inhibition of B-myb-mediated mitotic deffects in wild-type zebrafish assessed as number of centrosomes in pH3 -positive cells at […] at 24 hrs post fertilization by pH3 and […] staining. It counts as cell-based.
The species entered for assay [15] is Danio rerio. Description: Inhibition of B-myb-mediated mitotic deffects in zebrafish bmyb mutant crb embryos assessed as reduction in abnormalities in mitotic spindle by pH3 and alpha tubulin staining. As to conditions: concentration not given here. The method, boiled down: as §2
The species named for assay [16] is Danio rerio. Description: Inhibition of B-myb-mediated mitotic deffects in zebrafish bmyb mutant crb embryos assessed as prometaphase arrest at 10 uM by pH3 and alpha tubulin staining.
The target in assay [17] is T1, B-myb (Danio rerio). Description: Inhibition of B-myb-mediated mitotic deffects in wild-type zebrafish embryo assessed as accumulation of cells in early S phase at […] at 24 hrs post fertilization for 6 hrs by flow cytometry. The method, boiled down: (§6)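 Wild-type embryos exposed 24–30 hpf (6 h at 28.5 °C) to […] drug. Embryos disaggregated, immunostained for pH3 and DNA content measured by flow cytometry (G1/S/G2M fractions). For S-phase confirmation, embryos labelled with BrdU and incorporation read by whole-mount immunostaining and FACS.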

Assay [18] deals with T1, B-myb (Danio rerio). Kind of assay: Inhibition of B-myb-mediated mitotic deffects in wild-type zebrafish embryo assessed as accumulation of cells in early S phase at […] at 24 hrs post fertilization for 6 hrs by flow cytometry in presence of 10 mM BrdU. The method, boiled down: as §6
For orientation: A flow cytometer gives signals particle by particle.

Assay [19] is filed under the species Danio rerio. Kind of assay: Inhibition of B-myb-mediated mitotic deffects in zebrafish bmyb mutant crb embryos assessed as increase in cyclin B1 mRNA expression. The method, boiled down: (§7)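 Wild-type and crb embryos treated with […] drug, then whole-mount in situ hybridization for cyclin B1.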
The target of assay [20] is T1, B-myb (Danio rerio). Description: Inhibition of B-myb-mediated mitotic deffects in wild-type zebrafish assessed as increase in cyclin B1 mRNA expression. The method, boiled down: as §7
A short description of assay [21]: Induction of S to M phase cell cycle progression in zebrafish bmyb mutant embryo cells assessed as Brdu incorporation. The format is functional, Danio rerio.
The species entered for assay [22] is Danio rerio. Kind of assay: Inhibition of B-myb-mediated mitotic deffects in zebrafish bmyb mutant embryo assessed as increase in mitotic cells with condensed chromatin at 10 uM by pH3 and alpha tubulin staining. The format is cell-based.

Structures are written as SMILES. The source made the active and inactive calls. The calls are words filed in the database; no cut-off is given here.

Regarding `C[C@@]1(CO)[C@H](O)CC[C@@]2(C)[C@H]1CC[C@H]1C[C@@H]3C[C@@]12CC[C@]3(O)CO`, the inhibition entry in the assay filed under Danio rerio [1], in the assay filed under Danio rerio [2], in the assay listed under Danio rerio [3] and in the assay filed under Danio rerio [4] was “Active” in each case.

Regarding `NC(=O)NO`, the inhibition result in the assay filed under Danio rerio [1] and in the assay listed under Danio rerio [4] was “Active” each time.

Regarding `O=C(Nc1ncccc1O)C12CC3CC(CC(C3)C1)C2` [PERSYNTHAMIDE], the inhibition entry in the assay filed under Danio rerio [5], at B-myb (Danio rerio) [6], in the assay listed under Danio rerio [7], on B-myb (Danio rerio) [8], in the assay listed under Danio rerio [9] and at B-myb (Danio rerio) [10] was “Active” throughout. The inhibition entry in the assay listed under Danio rerio [11], at B-myb (Danio rerio) [14], in the assay listed under Danio rerio [16], at B-myb (Danio rerio) [17], on B-myb (Danio rerio) [18] and in the assay filed under Danio rerio [19] was “Active” each time. At B-myb (Danio rerio) [20], the inhibition entry is “Active”. Moreover, in the assay filed under Danio rerio [12], the ED50 stood at 5 µM. Further, the inhibition result in the assay filed under Danio rerio [13] is “tde”; in the assay listed under Danio rerio [15], 55%. Also, the Activity in assay [21] is 60%. Besides, the fold change (FC) in the assay listed under Danio rerio [22] is 4.
